The test system of data set [1] is Human immunodeficiency virus. The experiment in a line: Antiviral activity against HIV NL-Lai infected in human TZM-bl cells assessed as inhibition of viral infection at 100 uM treated before viral infection measured after 24 hrs by luciferase assay. The data set is classed as functional, organism-based. In a few lines: (§1)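 TZM-bl cells infected with NL-Lai (X4) virus. Compounds at 100 μM were given either before infection or 4 h after infection. In the post-infection arm, unbound virus was washed off with PBS and fresh medium containing compound was added. T20 and AMD3100 controls were used at 2 μM. Luciferase was read 24 h later. Mean ± SD of triplicates.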

Data set [2] relates to Human immunodeficiency virus. Description: Antiviral activity against HIV NL-Lai infected in human TZM-bl cells assessed as inhibition of viral infection at 100 uM treated 4 hrs after viral infection measured after 24 hrs by luciferase assay. The format is functional, organism-based. The method, boiled down:
as §1

The test system of data set [3] is Human immunodeficiency virus. The experiment in a line: Antiviral activity against HIV NL-Lai infected in human TZM-bl cells assessed as inhibition of viral infection after 24 hrs by luciferase assay. The format is functional, organism-based. The conditions noted are these: Human immunodeficiency virus 1, NL-Lai. The method, boiled down:
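TZM-bl cells (2×10^4/well) adhered overnight, then infected with X4 NL-Lai virus (from 293T transfection, titered on TZM-bl) with 20 μg/mL DEAE dextran and serial dilutions of compound. Luciferase read 24 h post infection and normalized to virus-only wells. IC50 taken from curve fit of data pooled from at least three independent experiments.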

The test system of data set [4] is Human immunodeficiency virus 1. The experiment in a line: Binding affinity to HIV1 3B R15K V3 loop of gp-120 using monomolecular film after 2 to 3 hrs by microtensiometer analysis. In a few lines: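 Glycolipid monolayers spread from hexane-chloroform-ethanol onto a pure water subphase at various initial surface pressures, with 5 min allowed for solvent evaporation, at 20°C ± 1°C. Critical pressure of insertion extrapolated to zero Δπ; surface pressure accuracy ± 0.25 mN/m.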

Data set [5] can be described thus: Cytotoxicity against human TZM-bl cells up to 200 uM after 24 hrs by MTS assay. The data set is classed as cell-based. The method, boiled down: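 TZM-bl cells were seeded and left overnight, then exposed to serial dilutions starting at 200 μM for 24 h. MTS dye reduction was read as OD at 490 nm and normalized to cells in medium only.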
Background: Tetrazolium dyes change colour on reduction, which living cells bring about.

Data set [6] in a line: Critical micelle concentration of the compound. The data set is classed as physicochemical. In a few lines:
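Glycolipid stocks in hexane:chloroform:ethanol (11:5:4) were injected 1:1000 into water, with surface tension recorded continuously on a microtensiometer. CMC was taken as the concentration above which surface tension no longer fell. Measured in triplicate.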

This is an account of results in ChEMBL document CHEMBL1811870, “Synthesis, gp120 binding and anti-HIV activity of fatty acid esters of 1,1-linked disaccharides” (Bioorg Med Chem, 2011).

pIC50: −log10 of the molar value. Calls of active or inactive are those of the source. The rule behind the calls is not given here.

With `c1cc(CN2CCCNCCNCCCNCC2)ccc1CN1CCCNCCNCCCNCC1`, in data set [1], the inhibition result was “Active”. For the same compound, the inhibition entry in data set [2] was “inactive”.

Take `CCCCCCCCCCCC(=O)OCC(O)CO` (centres undefined) [GLYCEROL MONOLAURATE]: in data set [3], the pIC50 – broadly, −log10 of the IC50, conventionally taken in molar units – is under 4.00.

In data set [4], `CCCCCCCCCCCCCCCC(=O)OC[C@H]1O[C@H](O[C@@H]2O[C@H](CO)[C@@H](O)[C@H](O)[C@H]2O)[C@@H](O)[C@@H](O)[C@@H]1O` registered a CPI of 18 mN/meter. Further, the pIC50 in data set [3] is 4.28. In addition, in data set [5], the Activity entry is given as “Non-toxic”. Also, the inhibition entry in data set [1] was “Active”. In data set [2], the inhibition entry was “inactive”. The CMC in data set [6] amounted to 10 µM.

As to `CCCCCCCCCCCCCCCC(=O)OC[C@H]1O[C@H](O[C@@H]2O[C@H](CO)[C@H](O)[C@H](O)[C@H]2O)[C@@H](O)[C@@H](O)[C@@H]1OC(=O)CCCCCCCCCCCCCCC`, the CPI in data set [4] was found to be 18 mN/meter. Moreover, in data set [3], the pIC50 is under 4.00. Moreover, the Activity entry in data set [5] is “Non-toxic”.

With `CCCCCCCCCCCCCCCC(=O)OC[C@H]1O[C@H](O[C@H]2O[C@H](CO)[C@H](O)[C@H](O)[C@H]2O)[C@@H](O)[C@@H](O)[C@@H]1O`, in data set [3], the pIC50 is 4.32. For the same compound, in data set [5], the Activity result was “Non-toxic”. Moreover, in data set [1], the inhibition entry is “Active”. Also, the inhibition entry in data set [2] is “inactive”.

In data set [4], `CCCCCCCCCCCCCCCC(=O)OC[C@H]1O[C@H](O[C@@H]2O[C@H](CO)[C@H](O)[C@H](O)[C@H]2O)[C@@H](O)[C@@H](O)[C@@H]1O` registered a CPI of 18 mN/meter. Moreover, in data set [3], the pIC50 was under 4.00. Moreover, the Activity entry in data set [5] was “Non-toxic”. The compound further yielded a CMC in data set [6] of 9.8 µM.

Take `CCCCCCCCCCCCCCCCO[C@@H]1O[C@H](CO)C(O)[C@H](O)[C@H]1O` (single isomer, unassigned): the pIC50 in data set [3] is 4.36. In addition, in data set [5], the Activity entry is listed as “Non-toxic”. The inhibition entry in data set [1] is “Active”. Moreover, the inhibition result in data set [2] was “inactive”.

For `CCCCCCCCCCCCCCCC(=O)OC[C@H]1O[C@H](OC)[C@@H](O)[C@@H](O)[C@@H]1OC(=O)CCCCCCCCCCCCCCC`, the CPI in data set [4] worked out at 18 mN/meter. Further, the pIC50 in data set [3] is under 4.00. Also, the Activity entry in data set [5] is on record as “Non-toxic”.

For `CCCCCCCCCCCCCCCC(=O)O[C@@H]1[C@H](O)[C@@H](O[C@@H]2O[C@H](CO)[C@H](O)[C@H](O)[C@H]2O)O[C@H](CO)[C@H]1O`, the CPI in data set [4] was 18 mN/meter. In data set [3], the pIC50 is 4.12. Besides, the Activity entry in data set [5] is given as “Non-toxic”. The inhibition result in data set [1] was “Active”. In addition, in data set [2], the inhibition result was “inactive”. In data set [6], this compound returned a CMC of 12 µM.

For `CCCCCCCCCCCCC/C=C/[C@@H](O)[C@H](CO[C@@H]1O[C@H](CO)[C@H](O)[C@H](O)[C@H]1O)NC(=O)C(O)CCCCCCCCCCCCCCCCCCCCCC` (some centres undefined), in data set [4], the CPI is 22 mN/meter. Besides, the Activity result in data set [5] is on record as “Non-toxic”.

In turn, `CCCCCCCCCCCCCCCC(=O)OC[C@H]1O[C@H](OC)[C@@H](O)[C@@H](O)[C@@H]1O` gave a CPI in data set [4] of 18 mN/meter. Further, in data set [3], the pIC50 was under 4.00. Further, the Activity result in data set [5] is reported as “Non-toxic”. In data set [6], this compound came in with a CMC of 13 µM.
